Laboratory results as given in ChEMBL document CHEMBL1145281, “Potent bombesin-like peptides for GRP-receptor targeting of tumors with 99mTc: a preclinical study” (J Med Chem, 2005).
pIC50, pKd: −log10 of the molar value.

Key:
[1] = target: T1, Gastrin-releasing peptide receptor (Homo sapiens, UniProt P30550); assay: Inhibition of gastrin releasing peptide receptor expressed in human prostate cancer cells; type: cell-based, Cancer cell lines
[2] = target: T2, Bombesin receptor subtype-3 (Homo sapiens, UniProt P32247); assay: Inhibition of bombesin subtype 3 receptor expressed in human lung carcinoids
T2 sequence (P32247 whole entry): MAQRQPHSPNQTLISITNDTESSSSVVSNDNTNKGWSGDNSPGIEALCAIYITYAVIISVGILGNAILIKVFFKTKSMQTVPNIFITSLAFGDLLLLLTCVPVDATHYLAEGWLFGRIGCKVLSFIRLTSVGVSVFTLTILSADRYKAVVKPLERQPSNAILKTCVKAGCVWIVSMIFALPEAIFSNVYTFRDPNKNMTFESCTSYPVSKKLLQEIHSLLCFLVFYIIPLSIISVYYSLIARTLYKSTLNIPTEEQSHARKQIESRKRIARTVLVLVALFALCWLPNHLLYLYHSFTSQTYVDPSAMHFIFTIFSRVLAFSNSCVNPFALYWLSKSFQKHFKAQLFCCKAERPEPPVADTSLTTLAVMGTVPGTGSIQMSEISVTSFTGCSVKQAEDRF

[3] = target: T1, Gastrin-releasing peptide receptor; assay: Displacement of [125 I-Tyr4]BB from human gastrin releasing peptide receptor expressed in PC-3 cell membranes
PC-3 = assay: Equilibrium constant of compound for binding to the active sites in human PC-3 cell membranes; type: functional
How it was run: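 Saturation binding of 99mTc/99gTc-labelled peptides in PC-3 membrane homogenates (50 μg protein), 0.06–12 nM total peptide, two triplicate sets for total and nonspecific binding. HEPES pH 7.6 buffer with 1% BSA, 5.5 mM MgCl2, 35 μM bacitracin. 1 h at 37 °C. Nonspecific binding defined with [Tyr4]BB. Kd from Scatchard analysis.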

T1 sequence (P30550 whole entry): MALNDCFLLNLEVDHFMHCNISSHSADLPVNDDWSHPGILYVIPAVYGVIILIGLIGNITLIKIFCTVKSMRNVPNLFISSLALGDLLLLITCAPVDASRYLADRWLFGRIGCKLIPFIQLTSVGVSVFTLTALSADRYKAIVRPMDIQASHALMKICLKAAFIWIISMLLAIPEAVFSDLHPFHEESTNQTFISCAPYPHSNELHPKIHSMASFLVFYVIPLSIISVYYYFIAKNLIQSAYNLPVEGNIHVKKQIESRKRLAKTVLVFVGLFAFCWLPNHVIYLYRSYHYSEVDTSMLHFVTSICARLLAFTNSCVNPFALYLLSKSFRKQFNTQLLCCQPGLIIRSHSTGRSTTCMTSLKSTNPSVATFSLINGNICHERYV

| SMILES | pIC50 [1] | pIC50 [2] | pIC50 [3] | pKd (PC-3) |
| --- | --- | --- | --- | --- |
| CCCC[C@H](NC(=O)[C@H](CC(C)C)NC(=O)[C@H](Cc1c[nH]cn1)NC(=O)CNC(=O)[C@@H](NC(=O)[C@H](C)NC(=O)[C@H](Cc1c[nH]c2ccccc12)NC(=O)[C@H](CCC(N)=O)NC(=O)[C@H](CC(N)=O)NC(=O)CNC(=O)[C@H](Cc1ccc(O)cc1)NC(=O)[C@H](CCCN=C(N)N)NC(=O)[C@H](CCC(N)=O)NC(=O)[C@@H]1CCCN1C(=O)C(CNCCN)CNCCN)C(C)C)C(N)=O | 8.71 | < 7.00 | 9.82 |  |
| CCCC[C@H](NC(=O)[C@H](CC(C)C)NC(=O)[C@H](Cc1c[nH]cn1)NC(=O)CNC(=O)[C@@H](NC(=O)[C@H](C)NC(=O)[C@H](Cc1c[nH]c2ccccc12)NC(=O)[C@H](CCC(N)=O)NC(=O)COCC(=O)Nc1ccc(CC(CNCCN)CNCCN)cc1)C(C)C)C(N)=O | 8.89 | < 7.00 | 9.22 | 9.85 |
| CSCC[C@H](NC(=O)[C@H](CC(C)C)NC(=O)[C@H](Cc1c[nH]cn1)NC(=O)CNC(=O)[C@@H](NC(=O)[C@H](C)NC(=O)[C@H](Cc1c[nH]c2ccccc12)NC(=O)[C@H](CCC(N)=O)NC(=O)COCC(=O)Nc1ccc(CC(CNCCN)CNCCN)cc1)C(C)C)C(N)=O | 9.19 | 7.43 | 10.10 | 10.15 |
